The values that follow come from PMC10246735 (European journal of medicinal chemistry, 2023).

Series [1] concerns LNCaP (AR+) androgen-sensitive human prostate adenocarcinoma cells. The series can be described thus: MTT antiproliferative activity assay on LNCaP cells. It counts as cell-based. (In general: Formazan colour is commonly taken as a measure of viable cells.)
Series [2] relates to PC3 (AR−) androgen-insensitive human prostate adenocarcinoma cells. The series can be described thus: MTT antiproliferative activity assay on PC3 cells. The format is cell-based. The note with it: 48 h, read-out: IC50 (concentration of drug inhibiting cell growth by 50%), PC3 (AR−).
The next series has as its target recombinant CYP3A4 (Homo sapiens, UniProt P08684). The series is described as follows: Equilibrium spectral titration of recombinant CYP3A4. It counts as binding. The note with it: for high spin content: estimated at the end of equilibrium titrations relative to azamulin-bound CYP3A4 (100% high-spin conversion); for Kd: read-out: S50, ligand concentration at half-saturation (equivalent to Kd), 0.1 M phosphate buffer, pH 7.4; for Kd / nH, Hill coefficient: sigmoidal fittings to titration plots, mean of three ± SD. Put shortly: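 Codon-optimized full-length human CYP3A4 (1.5–2 μM) in 0.1 M phosphate buffer, pH 7.4, with 20% glycerol and 1 mM dithiothreitol, at ambient temperature. DMSO-dissolved ligand added in small aliquots (final solvent <2%). Titration plots were built from difference absorbance spectra. Sigmoidal fits gave S50 (half-saturation ligand concentration, equivalent to Kd) and Hill coefficient; hyperbolic fits gave Kd.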

recombinant CYP3A4, sequence (P08684 whole entry): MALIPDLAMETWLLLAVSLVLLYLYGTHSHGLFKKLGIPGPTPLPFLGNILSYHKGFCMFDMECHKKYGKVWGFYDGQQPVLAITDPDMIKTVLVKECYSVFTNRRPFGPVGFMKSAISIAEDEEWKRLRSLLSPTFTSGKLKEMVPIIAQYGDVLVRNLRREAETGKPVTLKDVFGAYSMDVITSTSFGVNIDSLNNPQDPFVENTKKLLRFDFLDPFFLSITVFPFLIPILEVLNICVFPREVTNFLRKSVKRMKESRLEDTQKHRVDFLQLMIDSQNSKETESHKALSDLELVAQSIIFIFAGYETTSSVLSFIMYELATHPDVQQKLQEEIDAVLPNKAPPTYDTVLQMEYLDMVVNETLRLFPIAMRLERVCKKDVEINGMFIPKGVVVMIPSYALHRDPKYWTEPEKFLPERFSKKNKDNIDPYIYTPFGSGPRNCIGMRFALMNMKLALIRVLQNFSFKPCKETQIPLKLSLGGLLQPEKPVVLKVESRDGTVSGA

For `CC(=O)O[C@]1(C(C)=O)CC[C@H]2[C@@H]3C=C(Cl)C4=CC(=O)[C@@H]5C[C@@H]5[C@]4(C)[C@H]3CC[C@@]21C` [CPA, cyproterone acetate, reference compound], the IC50 in series [1] (Homo sapiens, LNCaP/AR, 48 h, read-out: IC50 (concentration of drug inhibiting cell growth by 50%), LNCaP (AR+)) was found to be 40.7 µM; in series [2], 84.3 µM.
As to `C=CC[C@]1(O)CC[C@H]2[C@@H]3CCC4=CC(=O)CC[C@]4(C)[C@H]3CC[C@@]21C` [Compound 10, 17α-allyl-androst-4-en-3-one-17β-ol], on recombinant CYP3A4, the high spin content is given as 70 ± 2%; the Kd stood at 22 ± 4 µM; the “nH, Hill coefficient” value was 1.52 ± 0.02.
For the compound `C[C@]12CCC(=O)C=C1CC[C@@H]1[C@@H]2CC[C@@]2(C)[C@H]1CC[C@@]2(O)C/C=C/C[C@]1(O)CC[C@H]2[C@@H]3CCC4=CC(=O)CC[C@]4(C)[C@H]3CC[C@@]21C` [Compound 11, ((E)-17,17’-(but-2-ene-1,4-diyl))bis(androst-4-en-3-one-17β-ol)], the high spin content at recombinant CYP3A4 is 92 ± 4%. Further, the “fold higher affinity for CYP3A4 compared to 15” value on recombinant CYP3A4 (ratio of Kd) is 40 fold. In series [1] (LNCaP (AR+) cells, ratio of IC50), the “fold more potent than the reference drug CPA” value was ~ 3.5 times. Also, the “fold more potent on AR+ LNCaP than AR− PC3 cells” value in series [1] (ratio of IC50 PC3 / LNCaP) is ~ 3.7 times.
With `C=CC[C@]1(O)CC[C@H]2[C@@H]3CC[C@H]4CC(=O)CC[C@]4(C)[C@H]3CC[C@@]21C` [Compound 14, 17α-allyl-androst-3-one-17β-ol], on recombinant CYP3A4, the high spin content is given as 71 ± 3%; the Kd stood at 17 ± 2 µM; the “nH, Hill coefficient” value was 1.76 ± 0.06.
With `C[C@]12CCC(=O)C[C@@H]1CC[C@@H]1[C@@H]2CC[C@@]2(C)[C@H]1CC[C@@]2(O)C/C=C/C[C@]1(O)CC[C@H]2[C@@H]3CC[C@H]4CC(=O)CC[C@]4(C)[C@H]3CC[C@@]21C` [Compound 15, ((E)-17,17’-(but-2-ene-1,4-diyl))bis(androst-3-one-17β-ol)], the high spin content at recombinant CYP3A4 was 33 ± 3%.
